Source: PubChem BioAssay
A selection: hits, their analogues and other compounds. The true share with any hit is near 1.5%.
PP5 primary = PP5 (human) phosphatase inhibition; purified PP5c, OMFP substrate fluorescence; inhibition, % at 6.7 µM; hit rate 0.18% among 320,000; AID 1987;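 active = inhibition above the campaign's mean inhibition across all tested compounds plus 3 SD, cut at about 9.5% in these data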;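 also: 0% = DMSO only and 100% = 100 µM cantharidin control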
RBBP9 inhibitor = blocks human serine hydrolase RBBP9 | recombinant RBBP9, FP-Rh probe fluorescence polarization | inhibition, % at 7.94 µM | hit rate 0.2% among 220,000 | AID 1515;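 active = inhibition above the campaign mean of all tested compounds plus 3 SD, cut at about 14% in these data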;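 also: plate controls were DMSO wells with RBBP9 for no effect and wells lacking RBBP9 protein for full effect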
Target sequence (O75884 whole entry, looked up): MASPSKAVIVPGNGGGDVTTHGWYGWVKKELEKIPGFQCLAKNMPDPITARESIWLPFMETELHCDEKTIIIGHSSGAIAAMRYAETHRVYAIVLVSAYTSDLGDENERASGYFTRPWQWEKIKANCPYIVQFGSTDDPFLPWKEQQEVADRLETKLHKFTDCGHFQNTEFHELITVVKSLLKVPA
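System: RBBP9 protein / Buffer or medium: Tris/NaCl buffer pH 8.0 with 0.1% Pluronic / Probe or stimulus: Serine-hydrolase probe FP-Rh, 375 nM pre-mixing / Dosing: 7.94 µM single dose, 0.794% DMSO / Times: enzyme-compound preincubation 30 min, then probe labeling 45 min, 25 °C / Technique: fluorescence polarization (mP), excitation 525 nm, emission 598 nm / Replication: singlicate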
p97 inhibitor = blocks human p97 ATPase activity; recombinant p97 ATPase, Kinase-Glo ATP luminescence, 3 h; inhibition, % at 8 µM; hit rate 0.42% among 220,000; in the data active = inhibition above about 15%;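 also: 0% = DMSO vehicle and 100% = wells lacking enzyme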
Hsp70 activator = switches on Hsp70 transcription; HeLa Hsp70 promoter luciferase reporter, luminescence; scaled: vehicle 0, proteasome-inhibitor control 100%; activation, % at 10 µM; hit rate 0.04% among 200,000;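 active = activation above the mean across all tested compounds plus 3 SD, cutoff set per campaign, cut at about 5.5% in these data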;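 also: 100% = MG132 at 30 µM as the positive control and 0% = DMSO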
PKD1 inh = blocks activity of human protein kinase D1; inhibition, % (concentration not given with the values); AID 797; Q15139; PKD1 kinase fluorescence polarization assay; hit rate 0.056% among 200,000; in the data active = inhibition above about 50%
PP1 inh = blocks human PP1-alpha phosphatase, a PP5 counter-screen; purified PP1alpha, OMFP fluorescence; inhibition, % at 6.7 µM; hit rate 0.9% among 320,000;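 active = inhibition above the mean inhibition of all tested compounds plus 3 SD, computed separately for each screening campaign, cut at about 15% in these data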
Target sequence (P62136 whole entry, looked up): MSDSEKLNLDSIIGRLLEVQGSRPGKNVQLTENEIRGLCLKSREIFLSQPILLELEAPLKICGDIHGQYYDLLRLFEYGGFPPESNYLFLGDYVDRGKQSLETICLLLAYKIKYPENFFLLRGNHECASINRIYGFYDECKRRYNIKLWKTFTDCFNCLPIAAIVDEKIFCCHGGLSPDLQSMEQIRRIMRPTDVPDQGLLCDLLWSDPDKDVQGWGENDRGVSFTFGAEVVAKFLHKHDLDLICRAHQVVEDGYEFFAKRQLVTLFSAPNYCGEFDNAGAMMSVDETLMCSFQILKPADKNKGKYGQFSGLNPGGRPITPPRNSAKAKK
* hit, by the source's call; · = no result shown.

SMILES	PP5 primary	RBBP9 inhibitor	p97 inhibitor	Hsp70 activator	PKD1 inh	PP1 inh
Cn1cccc1CC(=O)N/N=C\c1c2ccccc2cc2ccccc12	0	8	13	0	5	16*
COc1cccc(C2C3=C(N=c4s/c(=C\c5ccc(O)cc5)c(=O)n42)c2ccccc2CC3)c1OC (stereo unspecified)	2	2	5	0	-2	-1
O=C(CCN1C(=O)C2CCCCC2C1=O)N1CCN(S(=O)(=O)c2cccc(F)c2)CC1 (stereo unspecified)	0	·	·	·	·	-5
NS(=O)(=O)c1ccc(CNC(=O)Cn2nc(C(F)F)cc2C(F)F)cc1	-2	·	·	·	·	-1
CCOc1cc(/C=C2\C(=O)N(c3cccc(C(=O)O)c3)N=C2C(F)(F)F)ccc1OCC(=O)Nc1ccccc1OC	-1	·	·	·	·	17*
CC(C)NC(=S)N1CCN(c2ncccn2)CC1	2	-6	8	0	7	0
Cc1cc(C2=NNC(=Nc3ccccc3)SC2)c(C)n1C	0	-5	9	0	-9	16*
O=C(C1=C[C@@H](c2csc3ccccc23)C[C@@H](OCc2ccc(CO)cc2)O1)N1CCN(Cc2ccc3c(c2)OCO3)CC1	4	-10	7	0	14	16*
Cc1cccc(OCCCN2C(=O)C(=O)c3cc(C)ccc32)c1	2	-3	-1	0	6	16*
Cc1ccccc1/C=N/n1c(-c2cc(-c3ccccc3)n[nH]2)n[nH]c1=S	1	-15	-7	·	·	-1
CCOC(=O)c1c(C)[nH]c(C(=O)Nc2cc(OCC)c(N3CCOCC3)cc2OCC)c1C	3	·	·	·	·	-2
Cc1cc(C)c(NC(=O)C2=COCCO2)c(C)c1	-2	·	·	·	·	-4
COc1ccc(N2CCN(C(=O)CCC(=O)N3CCOc4ccc(Cl)cc43)CC2)cc1	-2	·	·	·	·	-1
O=C(O)c1cc(O)c2c(c1)C(=O)c1cccc(O)c1C2=O	-1	27*	12	0	5	3
Cc1ccc(-n2nc3c(N4CCC(C(=O)NCc5ccccc5C)CC4)nnc(C)c3c2C)cc1	4	·	·	·	·	16*
COc1ccccc1NS(=O)(=O)c1ccc(N/N=C/c2ccccc2OCC(=O)O)c([N+](=O)[O-])c1	2	5	-1	0	-1	1
Cc1cccc(CNc2ccc(C(CC(N)=O)NC(=O)Cc3cccc4ccccc34)cc2[N+](=O)[O-])c1 (stereo unspecified)	2	·	·	·	·	17*
Cc1ccn2c(NC3CCCCC3)c(-c3cccc(-c4cccc(Cl)c4)c3)nc2c1	3	·	·	·	·	17*
COc1cccc(C(=O)NNC(=O)C(=O)Nc2ccc(C)c(Cl)c2)c1	2	·	·	·	·	16*
O=C(N/N=C/c1ccco1)c1cc(-c2ccccc2)nc2ccccc12	-2	·	·	·	·	1
CC1(C(=O)OCC(=O)c2c[nH]c3ccccc23)CC1(Cl)Cl (stereo unspecified)	6	0	3	1	8	3
CCS(=O)(=O)C1=NN2C(=N)/C(=C\c3ccc(OCCOc4cccc(OC)c4)c(OC)c3)C(=O)N=C2S1	3	·	·	·	·	16*
O=C(O)COc1ccc(/C=C2/SC(=S)N(Cc3ccccc3)C2=O)cc1	2	·	·	·	·	15*
COC(=O)C1=C(C)N(Cc2ccccc2)C(=NCCCCO)N[C@H]1c1ccccc1	3	·	·	·	·	16*
CCc1noc(C)c1C(=O)Nc1ccc(-c2nnc3n2CCCCC3)cc1	-3	·	·	·	·	-3
SMILES	PP5 primary	RBBP9 inhibitor	p97 inhibitor	Hsp70 activator	PKD1 inh	PP1 inh
COC(C)c1oc2c(C)c3oc(=O)cc(C)c3cc2c1C (stereo unspecified)	0	·	·	·	·	0
Nc1c2c(=O)oc(-c3ccccc3)cc2nn1-c1ccccc1	4	-7	3	0	-3	-2
Cc1ccc(C(C(=O)NC2CCCCC2)N2CCCC2)cc1 (stereo unspecified)	0	-5	4	0	-2	17*
O=C(O)c1cc(O)c2c(c1)[C@@H]([C@H]1c3cc(C(=O)O)cc(O)c3C(=O)c3c(O[C@@H]4O[C@H](CO)[C@@H](O)[C@H](O)[C@H]4O)cccc31)c1cccc(OC3O[C@H](CO)[C@@H](O)[C@H](O)[C@H]3O)c1C2=O (stereo partly specified)	9.8*	·	·	·	·	87*
CCCCNc1c(-c2ccc(-c3ccc(C(C)=O)cc3)c(OC)c2)nc2cnccn12	5	·	·	·	·	17*
CCCCn1c(-c2cccc3ccccc23)nc2cc3[nH]c(=O)c(C(C)C)nc3cc21	4	·	·	·	·	16*
Cc1cc(Nc2ccc(Cl)cc2)nc(NCc2ccccc2)n1	8	-7	3	0	6	17*
CCN(C(=O)c1ccc(S(C)(=O)=O)cc1)C12CC3CC(CC(C3)C1)C2	2	-7	-1	0	-10	2
COC(=O)C1=C(CN2CCc3ccccc32)NC(=O)NC1c1cc(C)ccc1C (stereo unspecified)	1	-7	2	0	-8	15*
CC(Sc1nc(N)cc(=O)[nH]1)C(=O)NCC(=O)Nc1ccc(F)c(F)c1F (stereo unspecified)	0	·	·	·	·	-4
CCn1cnc2cc(NS(=O)(=O)c3ccc(C)cc3)ccc21	6	-5	1	0	0	-5
COc1ccccc1N1CCN(Cc2ccc(O)c3ncccc23)CC1	2	0	4	0	-1	15*
COc1cc(N)c(C(=O)c2nccc3cc(OC)c(OC)cc23)cc1OC	1	·	·	·	·	-1
O=[N+]([O-])c1ccc(Nc2nc(N/N=C/c3cccc(F)c3)nc(N3CCCC3)n2)cc1	1	7	6	0	6	8
COc1ccccc1C(=O)Nc1cc(Cl)ccc1O	1	0	15*	0	-1	-1
COC(=O)c1ccc2c(c1)N(Cc1nc(-c3ccc(Cl)cc3)oc1C)C(=O)C1CCCN21 (stereo unspecified)	2	·	·	·	·	16*
CSCCC(NC(=O)CCNC(=O)c1ccccc1Cl)c1nc2ccccc2[nH]1 (stereo unspecified)	2	·	·	·	·	1
CCC(=O)NC(c1ccc(OC)cc1)c1cc(Cl)c2cccnc2c1O (stereo unspecified)	0	4	4	0	1	16*
O=c1c2ccccc2nc(-c2ccccc2)n1O	3	·	·	·	·	-1
CCOC(=O)C(=O)NCC(c1ccco1)S(=O)(=O)c1cccs1 (stereo unspecified)	1	·	·	·	·	-1
